The source made the active and inactive calls. No cut-off for these calls is given here.
Columns and labels:
SAOS-2 [1] = experiment: Antiproliferative activity against human Saos2 cells after 72 hrs by MTT assay; type: functional, cell-based; details: SAOS-2, 72 h
Summary of the method: (§1)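 Cell growth inhibition was read by MTT assay, and IC50 values were reported.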

HCT-116 [2] = experiment: Antiproliferative activity against human HCT116 cells after 72 hrs by MTT assay; type: functional, cell-based; details: HCT-116, 72 h; summary of the method: as §1
SAOS-2 [3] = experiment: Induction of reactive oxygen species generation in human Saos2 cells at 10 uM after 1 hr by DCFH-DA dye-based fluorescence microscopic analysis relative to control; type: functional
Summary of the method: (§2)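 ROS was imaged by fluorescence microscopy in HCT-116 and Saos-2 cells after 1 h treatment at 10 μM. DMSO-treated cells served as the control.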

WI-38 = experiment: Cytotoxicity against human W138 cells after 72 hrs by MTT assay; type: cell-based; details: WI-38, 72 h; summary of the method: as §1
MDA-MB-231 = experiment: Antiproliferative activity against human MDA-MB-231 cells after 72 hrs by MTT assay; type: functional, cell-based; details: MDA-MB-231, 72 h; summary of the method: as §1
SK-HEP1 = experiment: Antiproliferative activity against human SKHEP1 cells after 72 hrs by MTT assay; type: functional, cell-based; details: SK-HEP1, 72 h; summary of the method: as §1
U2OS = experiment: Antiproliferative activity against human U2OS cells after 72 hrs by MTT assay; type: functional, cell-based; summary of the method: as §1
HCT-116 [4] = experiment: Induction of reactive oxygen species generation in human HCT116 cells at 10 uM after 1 hr by DCFH-DA dye-based fluorescence microscopic analysis; type: functional, cell-based; summary of the method: as §2
A549 = experiment: Antiproliferative activity against human A549 cells after 72 hrs by MTT assay; type: functional, cell-based; details: A549, 72 h; summary of the method: as §1
HCT-116 [5] = experiment: Induction of apoptosis in human HCT116 cells after 24 hrs by annexin V-FITC/propidium iodide staining-based flow cytometric method; type: functional, cell-based
Summary of the method: (§3)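 Apoptosis was scored by fluorescence-activated cell sorting after 24 h treatment of HCT-116 and Saos-2 cells, with DMSO controls. Cell morphology was also examined. The percentage of apoptotic cells was reported at 1 and 5 μM.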

SAOS-2 [6] = experiment: Cell cycle arrest in human Saos2 cells assessed as accumulation at S phase at 1 to 5 uM after 24 hrs by propidium iodide staining based flow cytometric method; type: functional
HCT-116 [7] = experiment: Cell cycle arrest in human HCT116 cells assessed as accumulation at S phase 1 to 5 uM after 24 hrs by propidium iodide staining based flow cytometric method; type: functional
HCT-116 [8] = experiment: Cell cycle arrest in human HCT116 cells assessed as accumulation at G0/G1 phase at 1 to 5 uM after 24 hrs by propidium iodide staining based flow cytometric method; type: functional
SAOS-2 [9] = experiment: Induction of apoptosis in human Saos2 cells after 24 hrs by annexin V-FITC/propidium iodide staining-based flow cytometric method; type: functional, cell-based; summary of the method: as §3
HCT-116 [10] = experiment: Cell cycle arrest in human HCT116 cells accumulation at G0/G1 phase at 1 to 5 uM after 24 hrs by propidium iodide staining based flow cytometric method
SAOS-2 [11] = experiment: Induction of apoptosis in human Saos2 cells at 5 uM after 24 hrs by annexin V-FITC/propidium iodide staining-based flow cytometric method; type: functional; summary of the method: as §3
SAOS-2 [12] = experiment: Cell cycle arrest in human Saos2 cells assessed as accumulation at G2/M phase at 1 to 5 uM after 24 hrs by propidium iodide staining based flow cytometric method; type: functional
SAOS-2 [13] = experiment: Induction of apoptosis in human Saos2 cells at 1 uM after 24 hrs by annexin V-FITC/propidium iodide staining-based flow cytometric method; type: functional; summary of the method: as §3
HCT-116 [14] = experiment: Induction of apoptosis in human HCT116 cells at 1 uM after 24 hrs by annexin V-FITC/propidium iodide staining-based flow cytometric method; type: functional; summary of the method: as §3
SAOS-2 [15] = experiment: Induction of reactive oxygen species generation in human Saos2 cells at 1 to 5 uM after 1 to 3 hrs by DCFH-DA dye-based fluorescence microscopic analysis; type: functional, cell-based
Summary of the method: (§4)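 Cellular ROS was imaged by fluorescence microscopy in HCT-116 and Saos-2 cells. Cells were treated at 1, 5 and 10 μM for 1 h and 3 h, with a DMSO control.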

HCT-116 [16] = experiment: Induction of reactive oxygen species generation in human HCT116 cells at 1 to 10 uM by DCFH-DA dye-based fluorescence microscopic analysis; type: functional, cell-based; details: TDE = time-dependent effect; summary of the method: as §4
HCT-116 [17] = experiment: Cell cycle arrest in human HCT116 cells assessed as accumulation at G0/G1 phase after 24 hrs by propidium iodide staining based flow cytometric method; type: functional
HCT-116 [18] = experiment: Induction of apoptosis in human HCT116 cells at 5 uM after 24 hrs by annexin V-FITC/propidium iodide staining-based flow cytometric method; type: functional; summary of the method: as §3
SAOS-2 [19] = experiment: Induction of reactive oxygen species generation in human Saos2 cells at 1 to 10 uM DCFH-DA dye-based fluorescence microscopic analysis; type: functional, cell-based; details: TDE = time-dependent effect; summary of the method: as §4
HCT-116 [20] = experiment: Induction of reactive oxygen species generation in human HCT116 cells at 1 to 5 uM after 1 to 3 hrs by DCFH-DA dye-based fluorescence microscopic analysis; type: functional, cell-based; summary of the method: as §4

IC50 (HCT-116 [2]) [µM]	IC50 (MDA-MB-231) [µM]	IC50 (SK-HEP1) [µM]	IC50 (U2OS) [µM]	IC50 (A549) [µM]	Structure (SMILES)	IC50 (SAOS-2 [1]) [µM]	IC50 (WI-38) [µM]	Activity (HCT-116 [4])	also measured
2.36	2.97	1.9	1.67	2.97	O=C(/C=C/c1cccnc1)N1CCC=C(Cl)C1=O	0.53	47	Active	fold change (FC) (SAOS-2 [3]): 2
10.2	8.68	3.52	6.63	10.6	O=C1C(Cl)=CCCN1C(=O)c1cnc2ccccc2c1	2.96	> 100		
64.5	65.1	72.9	68.3	85.1	O=C1C(Cl)=CCCN1C(=O)C1CC1c1ccccc1 (stereo unspecified)	23.5	> 100		
3.84	4.83	4.83	5.67	8.64	O=C1C(Cl)=CCCN1C(=O)c1cccnc1	2.55	31		
7.34	10.6	13.3	9.49	6.84	COc1cc(/C=C/C(=O)N2CCC=CC2=O)cc(OC)c1OC [PIPLARTINE]	7.31	> 100	Active	Activity (HCT-116 [5]): Dose-dependent effect; Activity (SAOS-2 [6]): inactive; Activity (HCT-116 [7]): Active; Activity (HCT-116 [8]): Active; Activity (SAOS-2 [9]): Dose-dependent effect; Activity (HCT-116 [10]): Active; Activity (SAOS-2 [11]): 33%; Activity (SAOS-2 [12]): inactive; Activity (SAOS-2 [13]): 26%
5.89	19.2	13.6	8.6	18.6	O=C1C(Cl)=CCCN1C(=O)c1ccco1	3.86	> 100		
4.49	5.52	1.27	1.47	8.3	O=C(/C=C/c1ccco1)N1CCC=C(Cl)C1=O	0.28	> 100		
1.67	1.67	0.71	1.17	4.12	O=C(/C=C/c1ccccc1)N1CCC=C(Cl)C1=O	0.011	84.6	Active	Activity (HCT-116 [14]): 16%; Activity (HCT-116 [5]): Dose-dependent effect; fold change (FC) (SAOS-2 [3]): 2; Activity (SAOS-2 [15]): Active; Activity (SAOS-2 [6]): inactive; Activity (HCT-116 [7]): Active; Activity (HCT-116 [16]): Tde; Activity (SAOS-2 [9]): Dose-dependent effect; Activity (HCT-116 [17]): Dose-dependent effect; Activity (HCT-116 [18]): 17%; Activity (SAOS-2 [11]): 21.5%; Activity (SAOS-2 [19]): Tde; Activity (SAOS-2 [12]): inactive; Activity (SAOS-2 [13]): 12.7%; Activity (HCT-116 [20]): Active
0.92	1.73	1.19	1.12	7.93	O=C(C#Cc1ccccc1)N1CCC=C(Cl)C1=O	0.42	> 100	inactive	fold change (FC) (SAOS-2 [3]): 2
> 100	> 100	> 100	> 100	> 100	O=C1C(Cl)=CCCN1C(=O)c1ccncc1	89.9	> 100		
4.2	5.04	3.96	7.29	8.6	O=C(/C=C/C(=O)N1CCC=C(Cl)C1=O)N1CCC=C(Cl)C1=O	0.82	89.5		
> 100	> 100	75.2	97.5	> 100	O=C1C(Br)=CCCN1C(=O)c1cnc2ccccc2c1	26.7	> 100		
4.37	4.97	2.78	2.26	11	O=C(/C=C/c1ccoc1)N1CCC=C(Cl)C1=O	1.15	> 100		

— ChEMBL document CHEMBL4028833, “Novel non-trimethoxylphenyl piperlongumine derivatives selectively kill cancer cells” (Bioorg Med Chem Lett, 2017)
